Our source for the Activity and IC50 values is ChEMBL document CHEMBL1144522, “Novel C2-C3' N-peptide linked macrocyclic taxoids. Part 2: synthesis and biological activities of docetaxel analogues with a peptide side chain at C2 and their macrocyclic derivatives” (Bioorg Med Chem, 2007).

Active and inactive are the calls of the source. The calls are words filed in the database; no cut-off is given here. *1 amine or outer side, *2 acyl side, *3 side chain or, on linkers, in order; H or OH if unused. Where a SMILES comes first, the peptide text is derived from it. Bridges are numbered along the chain shown (N, C = ends). [ ]: non-standard residue; d: D form. The star is where a group is joined. ξ: configuration not given here. X1 = CC(=O)O[C@@]12COC1C[C@H](O)[C@@]1(C)C(=O)[C@H](O)C3=C(C)[C@@H](OC(=O)[C@H](O)[C@@H](NC(=O)[*:1])c4ccccc4)C[C@@](O)([C@@H](O[*:2])C21)C3(C)C; ξD = NC(CC(=O)O)C(=O)O; OtBu = CC(C)(C)O*

One series has as its target Tubulin (Homo sapiens) (UniProt P68371+Q9H4B7+P0DPH7+P68366+Q13509+Q71U36+P04350+Q3ZCM7+P07437+P68363+Q9BQE3+Q6PEY2+Q13885+Q9BVA1+Q9BUF5). As to the kind of experiment: (§1) Tubulin interaction assessed as inhibition of cold-induced microtubule disassembly. The class given is protein-complex assay. In short, it runs like this:
(§2)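 Microtubular protein was purified from mammalian brain. The assay followed the rate of microtubule disassembly. IC50 is the concentration that inhibits that rate by 50%. Run by an established literature protocol.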

For another series, the system named is KB. The series is described as follows: Cytotoxicity against human KB cells after 72 hrs. The note with it: for IC50: Homo sapiens, KB; for Activity: human, kb. The class given is cell-based. Put shortly: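 Cell proliferation measured after 72 h incubation with compound. IC50 is the drug concentration that inhibits proliferation by 50%. Run by an established literature protocol.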

A further series addresses Tubulin. The description is as §1. The class given is protein-complex assay, Homo sapiens. In short, it runs like this: as §2

In the case of `CC(=O)O[C@@]12COC1C[C@H](O)[C@@]1(C)C(=O)[C@H](O)C3=C(C)[C@@H](OC(=O)[C@H](O)[C@@H](NC(=O)NCC(=O)N[C@@H](COCc4ccccc4)C(=O)N[C@@H](Cc4ccc(OCc5ccccc5)cc4)C(=O)OCc4ccccc4)c4ccccc4)C[C@@](O)([C@@H](OCc4ccccc4)C21)C3(C)C` (some centres undefined), the result on Tubulin (Homo sapiens) was inactive. This molecule registered an IC50 in the series on KB of 0.09 µM. Take `CC(=O)O[C@@]12COC1C[C@H](O)[C@@]1(C)C(=O)[C@H](O)C3=C(C)[C@@H](OC(=O)C(O)[C@@H](NC(=O)N[C@H](C(=O)N4CCC[C@H]4C(=O)NCC(=O)NCC(=O)OCc4ccccc4)C(C)C)c4ccccc4)C[C@@](O)([C@@H](OC(=O)c4cccc([N+](=O)[O-])c4)C21)C3(C)C` (some centres undefined): the IC50 on Tubulin is 0.5 µM; in the series with KB it was greater than 10 µM. For `CC(=O)O[C@@]12COC1C[C@H](O)[C@@]1(C)C(=O)[C@H](O)C3=C(C)[C@@H](OC(=O)[C@H](O)[C@@H](NC(=O)OC(C)(C)C)c4ccccc4)C[C@@](O)([C@@H](OC(=O)CN)C21)C3(C)C` (some centres undefined), in that order: 51 µM and greater than 10 µM. Regarding `CC(=O)O[C@@]12COC1C[C@H](O)[C@@]1(C)C(=O)[C@H](O)C3=C(C)[C@@H](OC(=O)[C@H](O)[C@@H](NC(=O)OC(C)(C)C)c4ccccc4)C[C@@](O)([C@@H](OC(=O)CNC(=O)CN)C21)C3(C)C` (some centres undefined), the result at Tubulin (Homo sapiens) was inactive. Besides, in the series on KB, the Activity entry is “Not Active”. Take `COC(=O)[C@@H](CCSC)NC(=O)[C@H](Cc1ccccc1)NC(=O)[C@@H](NC(=O)N[C@@H](c1ccccc1)[C@@H](O)C(=O)O[C@H]1C[C@@]2(O)[C@@H](OCc3ccccc3)C3[C@]4(OC(C)=O)COC4C[C@H](O)[C@@]3(C)C(=O)[C@H](O)C(=C1C)C2(C)C)C(C)C` (some centres undefined): on Tubulin, the IC50 was 2.6 µM.

`CC(=O)O[C@@]12COC1C[C@H](O)[C@@]1(C)C(=O)[C@H](O)C3=C(C)[C@@H](OC(=O)[C@H](O)[C@@H](NC(=O)OC(C)(C)C)c4ccccc4)C[C@@](O)([C@@H](OC(=O)CNC(=O)Oc4ccccc4)C21)C3(C)C` (some centres undefined): the result at Tubulin (Homo sapiens) was inactive. In the series on KB, this molecule yielded an IC50 of 0.09 µM. On to `CC(=O)O[C@@]12COC1C[C@H](O)[C@@]1(C)C(=O)[C@H](O)C3=C(C)[C@@H](OC(=O)C(O)C(NC(=O)N[C@H](C(=O)N4CCC[C@H]4C(=O)NCC(=O)O)C(C)C)c4ccccc4)C[C@@](O)([C@@H](OCc4ccccc4)C21)C3(C)C` (some centres undefined), for which the IC50 at Tubulin is 0.6 µM; with KB, greater than 10 µM. `CC(=O)O[C@@]12COC1C[C@H](O)[C@@]1(C)C(=O)[C@H](O)C3=C(C)[C@@H](OC(=O)[C@H](O)[C@@H](NC(=O)OC(C)(C)C)c4ccccc4)C[C@@](O)([C@@H](OC(=O)[C@@H](NC(=O)[C@@H]4CCCN4C(=O)CNC(=O)CN)C(C)C)C21)C3(C)C` (some centres undefined): on Tubulin (Homo sapiens), the result was inactive. For the same molecule, the Activity result in the series with KB was “Not Active”.

On to `CC(=O)O[C@@]12COC1C[C@H](O)[C@@]1(C)C(=O)[C@H](O)C3=C(C)[C@@H]4C[C@@](O)([C@@H](OC(=O)CNC(=O)CNC(=O)[C@@H]5CCCN5C(=O)[C@H](C(C)C)NC(=O)N[C@@H](c5ccccc5)[C@@H](O)C(=O)O4)C21)C3(C)C` (some centres undefined), for which, in the series with KB, the Activity result was “Non-toxic”. On to `CC(=O)O[C@@]12COC1C[C@H](O)[C@@]1(C)C(=O)[C@H](O)C3=C(C)[C@@H](OC(=O)[C@H](O)[C@@H](NC(=O)NCC(=O)N[C@@H](CO)C(=O)N[C@@H](Cc4ccc(O)cc4)C(=O)O)c4ccccc4)C[C@@](O)([C@@H](OCc4ccccc4)C21)C3(C)C` (some centres undefined), for which the IC50 came to 1 µM at Tubulin and 1.05 µM in the series with KB. Take `CC(=O)O[C@@]12COC1C[C@H](O)[C@@]1(C)C(=O)[C@H](O)C3=C(C)[C@@H](OC(=O)C(O)[C@@H](NC(=O)N[C@H](C(=O)N4CCC[C@H]4C(=O)NCC(=O)NCC(=O)O)C(C)C)c4ccccc4)C[C@@](O)([C@@H](OC(=O)c4cccc(N)c4)C21)C3(C)C` (some centres undefined): the IC50 is 1 µM on Tubulin and greater than 10 µM in the series with KB. On to `CC(=O)O[C@@]12COC1C[C@H](O)[C@@]1(C)C(=O)[C@H](O)C3=C(C)[C@@H](OC(=O)[C@H](O)[C@@H](NC(=O)OC(C)(C)C)c4ccccc4)C[C@@](O)([C@@H](OC(=O)[C@@H]4CCCN4C(=O)CNC(=O)CN)C21)C3(C)C` (some centres undefined), for which, at Tubulin (Homo sapiens), the outcome was inactive. In the series with KB, the Activity result is on record as “Not Active”. As for `CC(=O)O[C@@]12COC1C[C@H](O)[C@@]1(C)C(=O)[C@H](O)C3=C(C)[C@@H]4C[C@@](O)([C@@H](OC(=O)CNC(=O)C(CC(=O)OC(C)(C)C)NC(=O)CNC(=O)CNC(=O)[C@@H]5CCCN5C(=O)[C@H](C(C)C)NC(=O)N[C@@H](c5ccccc5)[C@@H](O)C(=O)O4)C21)C3(C)C` (some centres undefined) (VPGG[ξD](OtBu)G; linker N-C via X1), in the series on KB, the Activity entry was “Non-toxic”. Regarding `CC(=O)O[C@@]12CO[C@@H]1C[C@H](O)[C@@]1(C)C(=O)[C@H](O)C3=C(C)[C@@H](OC(=O)[C@H](O)[C@@H](NC(=O)OC(C)(C)C)c4ccccc4)C[C@@](O)([C@@H](OC(=O)c4ccccc4)[C@H]21)C3(C)C` [DOCETAXEL], the values for the IC50 at Tubulin and in the series on KB were 0.5 µM and 0.0001 µM, respectively.

For the molecule `CC(=O)O[C@@]12COC1C[C@H](O)[C@@]1(C)C(=O)[C@H](O)C3=C(C)[C@@H](OC(=O)[C@H](O)[C@@H](NC(=O)N[C@H](C(=O)OCc4ccccc4)C(C)C)c4ccccc4)C[C@@](O)([C@@H](OCc4ccccc4)C21)C3(C)C` (some centres undefined), the IC50 turned out to be 0.8 µM at Tubulin and 0.004 µM with KB. Take `CC(=O)O[C@@]12COC1C[C@H](O)[C@@]1(C)C(=O)[C@H](O)C3=C(C)[C@@H]4C[C@@](O)([C@@H](OC(=O)c5cccc(c5)NC(=O)CNC(=O)CNC(=O)[C@@H]5CCCN5C(=O)[C@H](C(C)C)NC(=O)N[C@@H](c5ccccc5)[C@@H](O)C(=O)O4)C21)C3(C)C` (some centres undefined): the Activity entry with KB is “Non-toxic”. For the molecule `COC(=O)[C@H](CCSC)NC(=O)[C@H](Cc1ccccc1)NC(=O)[C@@H](NC(=O)N[C@@H](c1ccccc1)[C@@H](O)C(=O)O[C@H]1C[C@@]2(O)[C@@H](OCc3ccccc3)C3[C@]4(OC(C)=O)COC4C[C@H](O)[C@@]3(C)C(=O)[C@H](O)C(=C1C)C2(C)C)C(C)C` (some centres undefined), in the series with KB, the IC50 came to 1.1 µM.

By IC50 is commonly meant the concentration needed to halve the response being measured.
